In ChEMBL document CHEMBL1145753, “Identification of a potent and selective 5-HT(6) antagonist: one-step synthesis of (E)-3-(benzenesulfonyl)-2- (methylsulfanyl)pyrido[1,2-a]pyrimidin-4-ylidenamine from 2-(benzenesulfonyl)-3,3-bis(methylsulfanyl)acrylonitrile” (J Med Chem, 2003):

What was measured:
[1] = target: 5-hydroxytryptamine receptor 6 (Homo sapiens, UniProt P50406); assay: Binding affinity towards 5-hydroxytryptamine 6 receptor using [3H]- LSD as radioligand
How it was run: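 Membranes from HEK293 cells expressing recombinant human 5-HT6 receptor. Displacement of [3H]LSD binding measured; IC50 derived.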

[2] = Apparent dissociation constant was determined
How it was run: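 Human 5-HT6 receptor expressed in HEK293 cells with coexpressed Gα15, read out as 5-HT-stimulated Ca2+ mobilization. 5-HT EC50 was measured without antagonist and with increasing antagonist concentrations. Dose ratio is EC50 with antagonist divided by EC50 for 5-HT alone. Schild plot of log(dose ratio − 1) vs −log[antagonist]. Triplicate points; experiment repeated at least twice.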

Cytochrome P450 2C9 = Cytochrome P450 2C9 (Homo sapiens, UniProt P11712); assay: Inhibition of recombinant human Cytochrome P450 2C9; format: ADME
How it was run: (§1)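 Recombinant human CYP enzymes with fluorogenic substrates. CYP1A2: 3-cyano-7-ethoxycoumarin deethylation. CYP2C9: 7-methoxy-4-trifluoromethylcoumarin dealkylation. CYP2D6: 3-[2-(N,N-diethyl-N-methylamino)ethyl]-7-methoxy-4-methylcoumarin demethylation. CYP3A4: benzoylresorufin or 7-benzyloxy-4-trifluoromethylcoumarin dealkylation, tested separately. IC50 for metabolism inhibition reported as mean ± SEM (n = 7).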

Cytochrome P450 2D6 = Cytochrome P450 2D6 (Homo sapiens, UniProt P10635); assay: Inhibition of recombinant human Cytochrome P450 2D6; format: ADME; how it was run: as §1
Cytochrome P450 1A2 = target: T1, Cytochrome P450 1A2 (Homo sapiens, UniProt P05177); assay: Inhibition of recombinant human Cytochrome P450 1A2; format: ADME; how it was run: as §1
T1 sequence (P05177 whole entry): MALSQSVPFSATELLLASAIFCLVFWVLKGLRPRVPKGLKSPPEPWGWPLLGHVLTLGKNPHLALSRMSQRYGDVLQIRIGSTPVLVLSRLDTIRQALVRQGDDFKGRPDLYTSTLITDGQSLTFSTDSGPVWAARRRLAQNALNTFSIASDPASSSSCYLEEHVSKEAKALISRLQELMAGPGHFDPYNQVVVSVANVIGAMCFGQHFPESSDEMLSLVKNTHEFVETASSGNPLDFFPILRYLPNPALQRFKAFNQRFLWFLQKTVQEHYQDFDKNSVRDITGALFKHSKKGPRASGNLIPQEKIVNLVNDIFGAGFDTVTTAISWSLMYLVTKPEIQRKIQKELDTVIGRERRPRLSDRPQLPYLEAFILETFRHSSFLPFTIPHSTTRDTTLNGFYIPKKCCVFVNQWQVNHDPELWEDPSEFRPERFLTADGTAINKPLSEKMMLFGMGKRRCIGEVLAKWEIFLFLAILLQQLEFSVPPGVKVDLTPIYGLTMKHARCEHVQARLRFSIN

Cytochrome P450 3A4 [3] = target: T2, Cytochrome P450 3A4 (Homo sapiens, UniProt P08684); assay: Inhibition of recombinant human Cytochrome P450 3A4 with BFC; format: ADME; how it was run: as §1
Cytochrome P450 3A4 [4] = target: T2, Cytochrome P450 3A4; assay: Inhibition of recombinant human Cytochrome P450 3A4 with BzRes; format: ADME; how it was run: as §1
[5] = target: Cytochrome P450 2C19 (Homo sapiens) (UniProt P33261); assay: Inhibition of recombinant human Cytochrome P450 2C19
Cytochrome P450 2C19 (Homo sapiens), sequence (P33261 whole entry, looked up): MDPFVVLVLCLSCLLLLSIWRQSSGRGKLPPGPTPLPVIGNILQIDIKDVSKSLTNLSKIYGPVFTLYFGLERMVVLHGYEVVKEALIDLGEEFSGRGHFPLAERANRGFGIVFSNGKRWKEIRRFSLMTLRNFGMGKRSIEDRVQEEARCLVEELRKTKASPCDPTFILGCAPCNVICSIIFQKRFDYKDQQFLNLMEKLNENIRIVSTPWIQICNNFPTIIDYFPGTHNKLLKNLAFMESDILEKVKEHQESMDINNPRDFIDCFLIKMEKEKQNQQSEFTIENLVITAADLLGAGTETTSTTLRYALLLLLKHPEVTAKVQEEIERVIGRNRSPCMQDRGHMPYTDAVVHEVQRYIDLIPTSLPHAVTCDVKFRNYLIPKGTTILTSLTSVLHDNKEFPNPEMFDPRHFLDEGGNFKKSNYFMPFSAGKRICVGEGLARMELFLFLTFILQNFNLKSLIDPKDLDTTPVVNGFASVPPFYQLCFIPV

5-hydroxytryptamine receptor 6, sequence (P50406 whole entry): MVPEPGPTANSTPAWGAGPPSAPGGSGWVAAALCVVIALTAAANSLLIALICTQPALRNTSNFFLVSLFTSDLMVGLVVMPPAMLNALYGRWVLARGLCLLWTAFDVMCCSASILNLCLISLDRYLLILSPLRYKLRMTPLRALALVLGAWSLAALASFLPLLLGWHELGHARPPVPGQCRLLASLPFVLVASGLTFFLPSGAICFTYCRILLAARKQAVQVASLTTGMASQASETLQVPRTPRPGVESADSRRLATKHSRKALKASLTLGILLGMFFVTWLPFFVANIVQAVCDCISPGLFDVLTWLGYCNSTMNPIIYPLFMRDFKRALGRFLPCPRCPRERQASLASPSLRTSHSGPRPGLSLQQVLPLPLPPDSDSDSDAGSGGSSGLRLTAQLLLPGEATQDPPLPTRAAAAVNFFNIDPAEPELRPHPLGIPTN
T2 sequence (P08684 whole entry): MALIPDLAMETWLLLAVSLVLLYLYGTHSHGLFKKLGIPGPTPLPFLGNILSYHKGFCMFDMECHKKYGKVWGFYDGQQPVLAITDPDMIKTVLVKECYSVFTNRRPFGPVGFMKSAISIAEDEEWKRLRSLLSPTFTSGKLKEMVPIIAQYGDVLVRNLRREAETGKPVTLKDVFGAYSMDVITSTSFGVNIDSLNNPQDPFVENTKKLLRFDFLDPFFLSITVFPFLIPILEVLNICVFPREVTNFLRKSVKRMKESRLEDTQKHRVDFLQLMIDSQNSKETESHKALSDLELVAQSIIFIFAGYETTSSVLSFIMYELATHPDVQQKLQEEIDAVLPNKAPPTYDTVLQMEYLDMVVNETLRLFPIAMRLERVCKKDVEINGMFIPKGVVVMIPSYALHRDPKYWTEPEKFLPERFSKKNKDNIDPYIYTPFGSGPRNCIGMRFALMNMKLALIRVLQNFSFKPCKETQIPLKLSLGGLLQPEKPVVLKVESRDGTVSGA
Cytochrome P450 2D6, sequence (P10635 whole entry): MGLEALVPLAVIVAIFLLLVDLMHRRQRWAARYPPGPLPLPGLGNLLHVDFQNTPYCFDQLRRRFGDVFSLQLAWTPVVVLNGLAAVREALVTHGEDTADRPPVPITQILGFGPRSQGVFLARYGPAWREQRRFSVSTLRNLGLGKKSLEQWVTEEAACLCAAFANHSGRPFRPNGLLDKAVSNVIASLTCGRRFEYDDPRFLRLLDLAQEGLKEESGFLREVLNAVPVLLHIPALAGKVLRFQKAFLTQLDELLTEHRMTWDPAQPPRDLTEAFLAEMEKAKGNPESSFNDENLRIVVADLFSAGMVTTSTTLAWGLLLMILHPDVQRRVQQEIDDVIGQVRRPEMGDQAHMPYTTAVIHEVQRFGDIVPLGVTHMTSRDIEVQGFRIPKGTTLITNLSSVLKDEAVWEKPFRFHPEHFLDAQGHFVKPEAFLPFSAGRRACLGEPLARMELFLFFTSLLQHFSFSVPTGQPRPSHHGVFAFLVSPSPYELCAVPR
Cytochrome P450 2C9, sequence (P11712 whole entry): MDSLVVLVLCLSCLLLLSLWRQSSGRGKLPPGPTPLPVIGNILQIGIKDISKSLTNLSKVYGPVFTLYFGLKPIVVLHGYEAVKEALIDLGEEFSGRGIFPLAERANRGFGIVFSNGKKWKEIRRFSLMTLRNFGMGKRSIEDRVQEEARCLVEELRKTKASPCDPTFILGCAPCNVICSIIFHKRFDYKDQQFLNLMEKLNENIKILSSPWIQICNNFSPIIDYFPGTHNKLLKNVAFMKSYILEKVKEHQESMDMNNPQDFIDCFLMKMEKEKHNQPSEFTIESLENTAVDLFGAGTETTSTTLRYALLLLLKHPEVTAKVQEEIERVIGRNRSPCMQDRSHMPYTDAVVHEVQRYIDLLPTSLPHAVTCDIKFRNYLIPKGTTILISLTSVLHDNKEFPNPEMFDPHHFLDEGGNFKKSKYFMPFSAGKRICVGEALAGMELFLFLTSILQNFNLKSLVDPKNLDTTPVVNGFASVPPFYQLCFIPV

N#C/C(=C\Nc1ccccn1)S(=O)(=O)c1ccccc1
IC50 [1]: 524 nM

CCc1ccn2c(=N)c(S(=O)(=O)c3ccccc3)c(SC)nc2c1
IC50 [1]: 70.1 nM

CSc1nc2ccc(F)cn2c(=N)c1S(=O)(=O)c1ccccc1
IC50 [1]: 87.6 nM

CSc1nc2c(Br)cc(C)cn2c(=N)c1S(=O)(=O)c1ccccc1
IC50 [1]: 269 nM

CSc1nc2ccccn2c(=N)c1S(=O)(=O)c1ccccc1
IC50 [1]: 4 nM | Kd [2]: 4.7 nM | IC50 (Cytochrome P450 2C9): 24200 nM | IC50 (Cytochrome P450 2D6): > 40000 nM | IC50 (Cytochrome P450 1A2): > 40000 nM | IC50 (Cytochrome P450 3A4 [3]): > 40000 nM | IC50 (Cytochrome P450 3A4 [4]): > 40000 nM | IC50 [5]: 860 nM

CSc1nc2ccccn2c(=N)c1S(=O)(=O)c1ccc2ccccc2c1
IC50 [1]: 79.2 nM

CCCS(=O)(=O)c1c(SC)nc2ccccn2c1=N
IC50 [1]: 3580 nM

CSc1nc2c3ccccc3ccn2c(=N)c1S(=O)(=O)c1ccccc1
IC50 [1]: 68.9 nM

CNc1cc(NS(=O)(=O)c2ccc(N)cc2)nc(NC)n1
IC50 [1]: 26.3 nM
